In publication PMC9037807 (RSC Advances, 2021):
Values joined by “and” are separate entries in the source; they are usually repeats but may differ in a detail not shown here. Equal values may be shown once.

How the values were obtained:
[1] = target: T1, ovine COX-1 (Ovis aries, UniProt P05979); test: In vitro cyclooxygenase; format: biochemical
T1 sequence (P05979 25-600): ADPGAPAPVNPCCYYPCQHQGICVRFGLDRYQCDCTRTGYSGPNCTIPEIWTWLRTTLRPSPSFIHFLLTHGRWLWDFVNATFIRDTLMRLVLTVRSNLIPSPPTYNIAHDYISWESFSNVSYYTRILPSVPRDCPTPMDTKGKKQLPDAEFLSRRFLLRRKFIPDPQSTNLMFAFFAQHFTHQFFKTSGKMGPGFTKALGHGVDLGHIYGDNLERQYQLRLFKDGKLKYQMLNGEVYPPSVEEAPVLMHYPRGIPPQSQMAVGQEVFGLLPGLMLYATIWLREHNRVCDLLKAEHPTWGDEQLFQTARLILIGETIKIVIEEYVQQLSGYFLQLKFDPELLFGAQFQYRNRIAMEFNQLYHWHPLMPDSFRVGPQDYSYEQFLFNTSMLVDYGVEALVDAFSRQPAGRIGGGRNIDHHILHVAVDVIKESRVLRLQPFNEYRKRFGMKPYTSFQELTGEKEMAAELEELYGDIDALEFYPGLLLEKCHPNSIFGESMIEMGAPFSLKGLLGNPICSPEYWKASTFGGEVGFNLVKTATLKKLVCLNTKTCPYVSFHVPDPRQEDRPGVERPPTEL

[2] = target: T2, ovine COX-2 (Ovis aries, UniProt P79208); test: In vitro cyclooxygenase; format: biochemical; conditions: for Selectivity index (SI): COX-1 IC50/COX-2 IC50
T2 sequence (P79208 17-603): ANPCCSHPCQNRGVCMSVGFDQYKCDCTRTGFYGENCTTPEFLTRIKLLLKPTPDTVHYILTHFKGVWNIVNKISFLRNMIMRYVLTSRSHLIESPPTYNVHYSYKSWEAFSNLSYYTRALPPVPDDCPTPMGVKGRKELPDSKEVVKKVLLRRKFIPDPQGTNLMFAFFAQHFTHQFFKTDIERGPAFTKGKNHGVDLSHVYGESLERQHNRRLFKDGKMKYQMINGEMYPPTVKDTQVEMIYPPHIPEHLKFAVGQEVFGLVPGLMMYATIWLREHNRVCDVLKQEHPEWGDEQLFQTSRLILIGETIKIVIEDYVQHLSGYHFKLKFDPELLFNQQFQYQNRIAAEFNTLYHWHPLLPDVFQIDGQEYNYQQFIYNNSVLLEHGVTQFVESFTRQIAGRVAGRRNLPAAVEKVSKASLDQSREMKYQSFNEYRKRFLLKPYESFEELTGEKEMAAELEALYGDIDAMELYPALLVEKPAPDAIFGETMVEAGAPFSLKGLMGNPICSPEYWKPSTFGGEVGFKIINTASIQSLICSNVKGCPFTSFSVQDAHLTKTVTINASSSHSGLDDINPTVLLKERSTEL

[3] = tested on: carrageenan-induced rat paw edema; test: Carrageenan-induced rat paw edema model; format: in vivo; conditions: 10 mg kg−1 po, n = 4; for Edema inhibition %, 1 h / Edema thickness ± SEM, 1 h: 1 h after carrageenan injection; for Edema inhibition %, 3 h / Edema thickness ± SEM, 3 h: 3 h after carrageenan injection; for Edema inhibition %, 6 h / Edema thickness ± SEM, 6 h: 6 h after carrageenan injection
How it was run: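 Rats were dosed orally with test compound (10 mg kg−1) in 5% aqueous DMSO (v/v). […] Thirty minutes after dosing, 0.02 ml of 1% carrageenan was injected sub-plantar. Paw thickness was measured 1, 3 and 6 h after injection, and edema inhibition % was calculated from paw thickness.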

[4] = tested on: rat's stomach; test: Histo-pathological study of glandular and non-glandular stomach; format: in vivo; conditions: text description
[5] = tested on: rat stomach; test: Ulcerogenic liability; format: in vivo; conditions: rats sacrificed 4 h after drug administration

| SMILES | IC50 [1] [µM] | IC50 [2] [µM] | Selectivity index (SI) [2] | Edema inhibition %, 1 h [3] [%] | Edema thickness ± SEM, 1 h [3] [mm] | Edema inhibition %, 3 h [3] [%] | Edema thickness ± SEM, 3 h [3] [mm] | Edema inhibition %, 6 h [3] | Edema thickness ± SEM, 6 h [3] [mm] | Severity of histopathological lesions of the stomach (in words) [4] | Ulcer index, mean [5] [mm] |
| --- | --- | --- | --- | --- | --- | --- | --- | --- | --- | --- | --- |
| CS(=O)(=O)c1ccc(-c2nc3ccccc3n2CC(=O)N/N=C/c2ccc(Cl)cc2)cc1 [11b, (E)-N′-(4-Chlorobenzylidene)-2-(2-(4-(methylsulfonyl)phenyl)-1H-benzo[d]imidazol-1-yl) acetohydrazide] | 13.4 | 0.1 | 134 | 86 | 0.357 ± 0.012 | 93 | 0.155 ± 0.002 | 95% | 0.094 ± 0.006 | mild pathological lesions | 0.83 |
| COc1ccc(/C=N/NC(=O)Cn2c(-c3ccc(S(C)(=O)=O)cc3)nc3cc(C)ccc32)cc1 [11k, (E)-N′-(4-Methoxybenzylidene)-2-(5-methyl-2-(4-(methylsulfonyl)phenyl)-1H-benzo[d]imidazol-1-yl) acetohydrazide] | 12.3 | 0.1 | 123 | 82 | 0.464 ± 0.014 | 92 | 0.189 ± 0.017 | 94% | 0.111 ± 0.009 | mild to moderate lesions | 4.5 |
| C/C(=N\NC(=O)Cn1c(-c2ccc(S(C)(=O)=O)cc2)nc2cc(Cl)ccc21)c1ccc(Cl)cc1 [12d, (E)-2-(5-Chloro-2-(4-(methylsulfonyl)phenyl)-1H-benzo[d]imidazol-1-yl)-N′-(1-(4-chlorophenyl)ethylidene) acetohydrazide] | 13.2 | 0.1 | 132 | 89 | 0.286 ± 0.009 | 93 | 0.154 ± 0.008 | 94.7% and 95% | 0.098 ± 0.005 | mild pathological lesions | 1 |
